Consider 13 compounds from ChEMBL document CHEMBL1153716, “Constrained peptidomimetics reveal detailed geometric requirements of covalent prolyl oligopeptidase inhibitors” (J Med Chem, 2009).

Calls of active or inactive are those of the source. The rule behind the calls is not given here.

By inhibition is commonly meant the percentage by which the read-out fell short of the control.

Assay [1] concerns the target Dipeptidyl peptidase 4 (Homo sapiens) (UniProt P27487). Briefly: Inhibition of DPP4 in human brain derived endothelial cell extracts assessed as blockade of Gly-Pro-AMC substrate hydrolysis at 100 uM by fluorimetric assay. It counts as cell-free. The method in brief:
(§1)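 Confluent human cells (glioblastoma LN18, LN229, LNZ308; brain endothelial HCEC; lung PO03 or skin PG98/5 fibroblasts) grown in DMEM with 4.5 g/L glucose and 10% FCS, then lysed in PBS (pH 7.2-7.4) containing 0.1% Triton X-100. Compound was diluted from methanol stock into water and preincubated 5-10 min at room temperature. Gly-Pro-AMC was then added. Duplicate wells.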

Assay [2] shares this target. Nature of the assay: Inhibition of DPP4 in intact human astrocyte derived cells assessed as blockade of Gly-Pro-AMC substrate hydrolysis at 100 uM by fluorimetric assay. In a few lines:
(§2)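 Confluent intact human glioblastoma (LN18, LN229, LNZ308), brain endothelial HCEC, or lung PO03 and skin PG98/5 fibroblast monolayers kept in PBS (pH 7.2-7.4) without detergent. Compound was diluted from methanol stock into water and preincubated 5-10 min at room temperature. Gly-Pro-AMC was then added and hydrolysis read by fluorescence. Duplicate wells.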

Assay [3] has as its target T1, Prolyl endopeptidase (Homo sapiens) (UniProt P48147).
T1 sequence (whole entry): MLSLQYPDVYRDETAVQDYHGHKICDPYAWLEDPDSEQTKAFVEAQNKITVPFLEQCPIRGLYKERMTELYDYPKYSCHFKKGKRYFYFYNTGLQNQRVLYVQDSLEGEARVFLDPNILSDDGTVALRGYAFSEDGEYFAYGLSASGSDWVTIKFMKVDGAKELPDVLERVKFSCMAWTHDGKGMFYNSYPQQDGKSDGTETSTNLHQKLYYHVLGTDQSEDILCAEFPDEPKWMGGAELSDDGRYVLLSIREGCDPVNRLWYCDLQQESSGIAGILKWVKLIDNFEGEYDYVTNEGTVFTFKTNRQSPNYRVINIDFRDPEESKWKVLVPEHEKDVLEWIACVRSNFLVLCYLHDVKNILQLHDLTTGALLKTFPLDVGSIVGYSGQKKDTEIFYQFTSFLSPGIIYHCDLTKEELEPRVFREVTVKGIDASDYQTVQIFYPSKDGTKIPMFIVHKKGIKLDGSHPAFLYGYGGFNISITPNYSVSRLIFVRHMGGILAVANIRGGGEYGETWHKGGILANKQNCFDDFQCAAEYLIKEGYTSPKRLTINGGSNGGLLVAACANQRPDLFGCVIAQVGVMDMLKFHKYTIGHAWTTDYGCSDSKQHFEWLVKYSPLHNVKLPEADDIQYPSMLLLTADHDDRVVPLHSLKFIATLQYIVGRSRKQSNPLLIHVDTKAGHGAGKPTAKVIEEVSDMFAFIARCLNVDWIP
Briefly: Inhibition of prolyl oligopeptidase in intact human astrocyte derived cells assessed as blockade of Z-Gly-Pro-AMC substrate hydrolysis at 100 uM by fluorimetric assay. In a few lines: (§3)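 Intact confluent human glioblastoma (LN18, LN229, LNZ308), brain endothelial HCEC, or lung PO03 and skin PG98/5 fibroblast monolayers in PBS (pH 7.2-7.4), cells grown beforehand in DMEM with 10% FCS. Compound was diluted from methanol stock into water and preincubated 5-10 min at room temperature. Z-Gly-Pro-AMC was then added and read fluorimetrically. Duplicate wells.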

Assay [4] deals with Dipeptidyl peptidase 4 (Homo sapiens) (UniProt P27487). Nature of the assay: Inhibition of DPP4 in intact human fibroblasts assessed as blockade of Gly-Pro-AMC substrate hydrolysis at 100 uM by fluorimetric assay. The method in brief:
as §2

The target in assay [5] is T1, Prolyl endopeptidase (Homo sapiens). Briefly: Inhibition of prolyl oligopeptidase in human astrocyte derived cell extracts assessed as blockade of Z-Gly-Pro-AMC substrate hydrolysis at 100 uM by fluorimetric assay. In a few lines:
(§4)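 Confluent human glioblastoma (LN18, LN229, LNZ308), brain endothelial HCEC, or lung PO03 and skin PG98/5 fibroblasts extracted in PBS with 0.1% Triton X-100. Compound was diluted from methanol stock into water and preincubated 5-10 min at room temperature. Z-Gly-Pro-AMC was then added and read by fluorescence. Duplicate wells.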

In assay [6] the target is Dipeptidyl peptidase 4 (Homo sapiens) (UniProt P27487). Briefly: Inhibition of DPP4 in human astrocyte derived cell extracts assessed as blockade of Gly-Pro-AMC substrate hydrolysis at 100 uM by fluorimetric assay. The method in brief:
as §1

Assay [7] concerns the target T1, Prolyl endopeptidase (Homo sapiens). Briefly: Inhibition of prolyl oligopeptidase in human fibroblast extracts assessed as blockade of Z-Gly-Pro-AMC substrate hydrolysis at 100 uM by fluorimetric assay. The method in brief:
as §4

Assay [8] concerns the target Dipeptidyl peptidase 4 (Homo sapiens) (UniProt P27487). Briefly: Inhibition of DPP4 in intact human brain derived endothelial cells assessed as blockade of Gly-Pro-AMC substrate hydrolysis at 100 uM by fluorimetric assay. Format: cell-based. The note with it: Endothelial cell. In a few lines:
as §2

For assay [9], the target named is T1, Prolyl endopeptidase (Homo sapiens). Nature of the assay: Inhibition of prolyl oligopeptidase in human brain derived endothelial cell extracts assessed as blockade of Z-Gly-Pro-AMC substrate hydrolysis at 100 uM by fluorimetric assay. It counts as cell-free. In a few lines:
as §4

For assay [10] the target is unchanged. Briefly: Inhibition of prolyl oligopeptidase in intact human brain derived endothelial cells assessed as blockade of Z-Gly-Pro-AMC substrate hydrolysis at 100 uM by fluorimetric assay. It counts as cell-based. The note with it: Endothelial cell. The method in brief:
as §3

Assay [11] has the same target. Nature of the assay: Inhibition of prolyl oligopeptidase in intact human fibroblasts assessed as blockade of Z-Gly-Pro-AMC substrate hydrolysis at 100 uM by fluorimetric assay. The method in brief:
as §3

Assay [12] addresses Dipeptidyl peptidase 4 (Homo sapiens) (UniProt P27487). Nature of the assay: Inhibition of DPP4 in human fibroblast extracts assessed as blockade of Gly-Pro-AMC substrate hydrolysis at 100 uM by fluorimetric assay. The method in brief:
as §1

Chain of Dipeptidyl peptidase 4 (Homo sapiens) (P27487 whole entry, looked up): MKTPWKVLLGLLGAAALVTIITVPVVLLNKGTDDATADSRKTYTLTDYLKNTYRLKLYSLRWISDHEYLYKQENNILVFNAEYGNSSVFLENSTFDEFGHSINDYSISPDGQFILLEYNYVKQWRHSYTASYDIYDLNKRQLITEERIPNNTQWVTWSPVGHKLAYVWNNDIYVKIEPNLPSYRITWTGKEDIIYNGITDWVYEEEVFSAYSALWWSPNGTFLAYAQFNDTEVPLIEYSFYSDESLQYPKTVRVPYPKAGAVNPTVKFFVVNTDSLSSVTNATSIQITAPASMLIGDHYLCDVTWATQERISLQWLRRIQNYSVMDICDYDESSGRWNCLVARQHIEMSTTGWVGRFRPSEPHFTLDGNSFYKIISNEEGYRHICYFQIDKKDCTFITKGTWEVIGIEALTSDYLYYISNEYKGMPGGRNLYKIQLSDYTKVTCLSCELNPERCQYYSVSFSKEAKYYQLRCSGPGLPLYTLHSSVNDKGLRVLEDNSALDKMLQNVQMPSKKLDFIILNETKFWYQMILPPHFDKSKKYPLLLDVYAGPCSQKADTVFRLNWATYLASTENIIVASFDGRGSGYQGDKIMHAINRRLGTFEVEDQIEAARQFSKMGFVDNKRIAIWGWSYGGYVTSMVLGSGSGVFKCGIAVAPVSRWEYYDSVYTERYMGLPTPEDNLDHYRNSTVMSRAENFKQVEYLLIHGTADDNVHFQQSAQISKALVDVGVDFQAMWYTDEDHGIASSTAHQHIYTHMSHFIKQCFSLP

Take `N#C[C@H]1CS[C@@H]2C[C@@H](NC(=O)OCc3ccccc3)C(=O)N12`: the inhibition result in [1], in assay [2], in [3], in assay [4], in assay [6] and in assay [8] was “inactive” each time. Besides, the inhibition result in assay [11] and in assay [12] was “inactive” throughout. Also, the inhibition in [5] was 10%; in [7], 10%; in [9] it was greater than 50%; in [10], 10%.

Consider `N#C[C@@H]1CS[C@H]2C[C@H](NC(=O)OCc3ccccc3)C(=O)N12`, for which the inhibition result in assay [1], in assay [2], in assay [3], in assay [4], in assay [6] and in [8] was “inactive” throughout. For the same compound, in assay [12], the inhibition entry is “inactive”. For the same compound, the inhibition in assay [5] was 10%; in [7], 10%; in assay [9], greater than 50%; in assay [10], 10%; in assay [11] it was 10%.

`N#C[C@@H]1CCCN1`: the inhibition result in assay [1], in [2], in [3], in [4], in assay [5] and in assay [6] was “inactive” in each case. For the same compound, the inhibition entry in [7], in assay [8], in [9], in assay [10] and in assay [11] was “inactive” throughout.

Regarding `N#C[C@@H]1CS[C@H]2CC[C@@H](NC(=O)OCc3ccccc3)C(=O)N12`, the inhibition result in assay [1], in [2], in assay [4], in assay [6], in [8] and in assay [12] was “inactive” in each case. The inhibition in assay [3], in assay [5], in assay [7], in assay [9], in assay [10] and in [11] was greater than 50% each time.

Take `N#C[C@@H]1CCCN1C(=O)OCc1ccccc1`: the inhibition entry in assay [1], in assay [2], in assay [3], in assay [4], in [5] and in assay [6] was “inactive” throughout. Moreover, the inhibition entry in [7], in assay [8], in [10] and in [12] was “inactive” in each case. Moreover, the inhibition in [9] and in assay [11] was 10% throughout.

For the compound `CC(C)(C)OC(=O)N1CCC[C@H]1C#N`, the inhibition entry in assay [1], in [2], in assay [3], in [4], in assay [5] and in [6] was “inactive” in each case. For the same compound, the inhibition entry in [7], in assay [8], in assay [9], in assay [10], in assay [11] and in assay [12] was “inactive” each time.

Turning to `C[C@H]1O[C@H]2C[C@H](NC(=O)OCc3ccccc3)C(=O)N2[C@@H]1C#N`, the inhibition result in [1], in assay [2], in assay [3], in assay [4], in assay [6] and in assay [7] was “inactive” in each case. Besides, the inhibition result in [8], in assay [11] and in assay [12] was “inactive” throughout. In addition, the inhibition in assay [5], in assay [9] and in assay [10] was 10% throughout.

Regarding `N#C[C@@H]1CCCN1C(=O)CNC(=O)OCc1ccccc1`, the inhibition result in [1], in assay [2], in assay [4], in assay [6], in assay [8] and in assay [12] was “inactive” throughout.

For `N#C[C@H]1CCCN1C(=O)CNC(=O)OCc1ccccc1`, the inhibition entry in [1], in [2], in assay [4], in assay [6], in assay [8] and in [12] was “inactive” throughout.

As to `NC(=O)[C@@H]1CS[C@H]2C[C@@H](NC(=O)OCc3ccccc3)C(=O)N21`, the inhibition result in [1], in assay [2], in [3], in [4], in [5] and in [6] was “inactive” each time. Moreover, the inhibition result in assay [7], in assay [8], in assay [9], in assay [10], in assay [11] and in [12] was “inactive” in each case.

`N#C[C@@H]1CO[C@H]2C[C@@H](NC(=O)OCc3ccccc3)C(=O)N12`: the inhibition result in assay [1], in assay [2], in assay [3], in [4], in [5] and in [6] was “inactive” in each case. In addition, the inhibition result in assay [8], in [9], in assay [10] and in [12] was “inactive” in each case. Also, the inhibition in assay [7] and in assay [11] was 10% throughout.

For `C[C@@H](NC(=O)OCc1ccccc1)C(=O)N1CCC[C@H]1C#N`, the inhibition entry in assay [1], in assay [2], in assay [4], in [6], in [8] and in assay [12] was “inactive” each time.

For the compound `C[C@H](NC(=O)OCc1ccccc1)C(=O)N1CCC[C@H]1C#N`, the inhibition result in assay [1], in assay [2], in assay [4], in assay [6], in assay [8] and in [12] was “inactive” in each case.
